Variants at the floor of the assay were thinned out.

B1: tRNA (parent)
chain: GUUCCGUUGGCGUAAUGGUAACGCGUCUCCCUCCUAAGGAGAAGACUGCGGGUUCGAGUCCCGUACGGAACG

In this data set the parent is B1. Nature of the data set: yeast fitness relative to wild type (ratio to wild type); higher = fitter; tRNA-Arg(CCU), competitive growth, 37 C, YPD. In short, it runs like this:
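Start and end populations of a pooled competition were compared by 100-nucleotide paired-end sequencing of gene amplicons. The Saccharomyces cerevisiae strains carried tRNA-Arg(CCU) gene variants at the native genomic locus, synthesised with a 3% per-site mutation rate at 69 sites, and competed in YPD at 37°C for 24 hours in six parallel replicates. Darwinian fitness relative to wild type was based on the change in genotype frequencies. Genotypes required ≥ 100 starting reads, and estimates < 0.5 were set to 0.5.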
Consider GUUCCGUUGGCGUAAUGGUAACGCGCCUCCCUCCUAAGGAGAAGACUGCGGAUUCGAGUCCCGUACGGACCG [U26C G52A A70C], for which the yeast fitness is no more than 0.5. Turning to GUUCCGUUGGCGUAAUGGUAACGCGCCUCCCUCCUAAGGAGAAGACUGCGGGUUCGACUCCCGUACGGCACG [U26C G58C A69C], the yeast fitness amounted to 0.697. As for GUUCCGUUGGCGUAAUGGUAACGCGGCUCCCUCCUGAGGAGAAGACUGCGGGUUCGAGUCCCGUACGAGACG [U26G A36G G68A A69G], the yeast fitness came to 0.626. Regarding GUUCCGUUGGCGUAAUGGUAACGCGCCUCCCUCCUAAGGACAAGAAUGCGGGUUCGAGUCCCGUACGGAACG [U26C G41C C46A], the yeast fitness turned out to be 0.627. For GUUCCGUUGGCGUAAUGGUAACGCGGUUCCCUCCUAAGGAGAAGACUGCGGGUUCGAGUCCCGUACGGUACG [U26G C27U A69U] the value was 0.696; for GUUCCGUUGGCGUAAUGGUAACGCGCCUCCCACUUAACGAGAAGACUGCGAGUUCGCGUCCCGUACGGAACG [U26C U32A C34U G38C G51A A57C], 0.653. With GUUCCGUUGGCGUAAUGGUAACGCGCCUCCCUCCUAAGGAGAACACUGCGGGUUCGAGUCCCGUACGGAACG [U26C G44C], the yeast fitness was 0.77. Regarding GUUCCGUUGGCGUAAUGGUAACGCGCCUCCCUCCUAAGGAGAAAACUGCGGGUUCGAGUCCCGUACGGAACG [U26C G44A], the yeast fitness stood at 0.945.

With GUUCCGUUGGCGUAAUGGUAACGCGGCUCCCUCCUAAGGGGAAGACUGCGGGUUCGAGGCCAGUACGGAACG [U26G A40G U59G C62A], the yeast fitness is no more than 0.5. Regarding GUUCCGUUGGCGUAAUGGUAACGCGCCUCCCCCCUAAGGAGAAGACCGCAGGUUCGAGUCUCGAACGGAACG [U26C U32C U47C G50A C61U U64A], the yeast fitness was no more than 0.5. In the case of GUUCCGUUGGCGUAAUGGUAACGCGCCUCCCUCCUAAGGAGAAGACUACGGGUUCGAGUCCCGUACGGAACG [U26C G48A], the yeast fitness came to 1.05. Take GUUCCGUUGGCGUAAUGGUAACGCGCCUCCCACUUAACGAGAAGACUGCGAGUUCGCGUCCCGUCCGGAACG [U26C U32A C34U G38C G51A A57C A65C]: the yeast fitness is no more than 0.5. As to GUUCCGUUGGCGUAAUGGUAACGCGCCUCCCUCCUAAGGAGAAAACUGCGGGUUCGAGUCCCGUACGUAACG [U26C G44A G68U], the yeast fitness worked out at 0.533. For GUUCCGUUGGCGUAAUGGUAACGCGGGUCCCACCUAAGGUGAAGACUGCGGGUUCGAGUCCCGUACGGAACG [U26G C27G U32A A40U], the yeast fitness is no more than 0.5. In the case of GUUCCGUUGGCGUAAUGGUAACGCGCCUCCCACUUAACGAGAAGACUGCGGGUUCGAGUCCCGUACGGAACG [U26C U32A C34U G38C] it was 0.525; in that of GUUCCGUUGGCGUAAUGGUAACGCGCCUCCCUCCUAAGGAGAAGACUGCGGGUUCGAGUCCCGUACCGAACG [U26C G67C], 0.833; in that of GUUCCGUUGGCGUAAUGGUAACGCGCCUCCCUCCUAAGGAGAAGACUGCGGGUUCGAGUCCCGUACAGAACG [U26C G67A], 0.762. In the case of GUUCCGUUGGCGUAAUGGUAACGCGGGUCCCUUCUAAGCAGAAGACUGUGGGUUCGAGUCCCGUACGGAACG [U26G C27G C33U G39C C49U], the yeast fitness was no more than 0.5.

For GUUCCGUUGGCGUAAUGGUAACGCGCCUCCCUCCUAAGGAGAAGACUGCGCGUUCGAGUCCCGUACGGAACG [U26C G51C], the yeast fitness stood at 0.663. Take GUUCCGUUGGCGUAAUGGUAACGCGGCUCCCUCCUAAGGAGAAGACUGCGGGUUCGAGUCCCGUACGGACCG [U26G A70C]: the yeast fitness worked out at 0.924. For GUUCCGUUGGCGUAAUGGUAACGCGGGUCCCUCCUAAGGAGAAGACAGCGGGUUCGAGUCCUGUACGGAACG [U26G C27G U47A C62U], the yeast fitness was no more than 0.5.

GUUCCGUUGGCGUAAUGGUAACGCGGCUCCCUCCUGAGGAGAAGACUGCGGGUUCGAGUCCCGUACGGAGCG [U26G A36G A70G]: the yeast fitness stood at 0.652. For GUUCCGUUGGCGUAAUGGUAACGCGCCUCCCUCCUAAGGAGAAAACUGCGGGUUCGAGUCCCGUACGGAUCG [U26C G44A A70U], the yeast fitness amounted to 0.657. For GUUCCGUUGGCGUAAUGGUAACGCGCCUCCCUCCUAAGGAGAAGACUGCGGGUUCGAGGCCCGUACGGAACG [U26C U59G] the value was 0.862; for GUUCCGUUGGCGUAAUGGUAACGCGGCUCCUUCCUAAGGAGAAGACUGCGGGUUCGAGUCCUGUACGGAACG [U26G C31U C62U], 0.695; for GUUCCGUUGGCGUAAUGGUAACGCGGCUCCCUCCUAAGGAGAAGGUUGCAGGGUCGAGUCCCGUAUGGUACG [U26G A45G C46U G50A U53G C66U A69U], no more than 0.5. For the variant GUUCCGUUGGCGUAAUGGUAACGCGGCUCCCUCCUACGGAGGACGCUGUGGGUUCGAGUCCCGUUCGGAACG [U26G A37C A42G G44C A45G C49U A65U], the yeast fitness is no more than 0.5. In the case of GUUCCGUUGGCGUAAUGGUAACGCGGUUCCCUCCUAAGGAGAAGACUGCGGGUUCGAGUCCCGUACGGAUCG [U26G C27U A70U] it was no more than 0.5; in that of GUUCCGUUGGCGUAAUGGUAACGCGCCAGCCUCCUAAGGAGAAGACUGCGGGUUCGAGUCCCGUACGGUACG [U26C U28A C29G A69U], no more than 0.5; in that of GUUCCGUUGGCGUAAUGGUAACGCGCCUCCCCCCUAAGGAGAAGACUGCGGGUUCGAGUCCCGUAUGGAACG [U26C U32C C66U], 0.676.

Turning to GUUCCGUUGGCGUAAUGGUAACGCGCCUCCCUCCUAAGGAGAAGACGGCCGGUUCGAGUCCCGUAAGGAACG [U26C U47G G50C C66A], the yeast fitness was 0.685. On to GUUCCGUUGGCGUAAUGGUAACGCGGCUCCCUCCUACGGAGGACGCUGCGGGUUCGAGUCCCGUACGGAACG [U26G A37C A42G G44C A45G], for which the yeast fitness is no more than 0.5.

Regarding GUUCCGUUGGCGUAAUGGUAACGCGGCUCCCUCCUAAGGAGAAGACUGCGGGUUCGAGUCCCGUGCGGAACG [U26G A65G], the yeast fitness stood at 0.971. Take GUUCCGUUGGCGUAAUGGUAACGCGGCUCCCUCCUAAGGAGAGGACUGCGGGUUCGAGUCCCGUACGGAACG [U26G A43G]: the yeast fitness turned out to be 0.895. In the case of GUUCCGUUGGCGUAAUGGUAACGCGGCUCCUUCCUAAGGAGAAGACUGCGGGUUCGAGUCCCGUACGGAACG [U26G C31U] it was 1.02; in that of GUUCCGUUGGCGUAAUGGUAACGCGGCUCCAUCCUAAGGAGAAGACUGCGGGUUCGAGUCCCGUACGGAACG [U26G C31A], 0.804. In the case of GUUCCGUUGGCGUAAUGGUAACGCGGCUCUCUCCUAAGGAGAAGACUGCGGAUUCGAGUCCCGUACGGAACG [U26G C30U G52A] it was 0.519.

(Values after the RNAGym collection of RNA variant scans (doi:10.1126/science.aae0568).)
